eIF4H inh: inhibitors of RNA binding by human eIF4H; AID 2012; inhibition, % at 35 µM; Q15056; 290,000 compounds, 0.94% hits; eIF4H fluorescence polarization binding assay;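 further: calls also rest on retests at 20 µM and on dose response follow-up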
PABP polyA inh: PABP-poly(A) binding inhibition. AID 2014. inhibition, % at 35 µM. 290,000 compounds, 1% hits. PABP-poly(A) RNA binding, fluorescence polarization;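 further: calls also rest on retests at 20 µM and on dose response follow-up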
MLLE-PAM2 inh: blocks PAM2 peptide binding to the PABP1 MLLE domain; P11940; 360,000 compounds, 0.36% hits; inhibition, % at 20 µM; GST-MLLE / FITC-PAM2 fluorescence polarization; in the data active means inhibition above about 35%, passing the limit was not always enough;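 further: plate controls were DMSO wells with GST-MLLE for no effect and wells lacking GST-MLLE protein for full effect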
SKN-1 block: inhibitors of C. elegans SKN-1; C. elegans VP596 Pgst-4::GFP/RFP ratio, acrylamide-induced, 24 h; inhibition, % at 21.8 µM; 360,000 compounds, 0.49% hits;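 active means interference check ratio from 0.5 to 1.5 plus GFP to RFP signal ratio inhibition reaching or exceeding a fixed threshold, cut at about 30% in these data, passing the limit was not always enough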
MT1-MMP act inh: blocks activation of human MT1-MMP; HT1080 RFP-PRO-GFP cells, GFP/RFP ratio fluorescence, overnight; percent of plate control window, DMSO zero; 360,000 compounds, 0.061% hits; P50281; AID 651647; GFP/RFP ratio change, % at 20 µM;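 active means GFP/RFP ratio change of at least 30% with cell ATP level not reduced by more than half and red fluorescence within 50% of control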
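Material – HT1080 RFP-PRO-GFP cells · Control set – DMSO wells and RFP-L50D-GFP cells · Incubation – overnight cell settling, then overnight compound exposure, 37 °C, 5% CO2 · Compound dosing – single-point 20 µM compound, 1% DMSO · Read-out – GFP/RFP fluorescence ratio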
* hit, by the source's call; ? = inconclusive; . = no result shown. Compounds with a hit are over-represented: about 1.7% of the library has one in this group of screens. Unless noted, how the calls were made is not given here.

SMILES	eIF4H inh	PABP polyA inh	MLLE-PAM2 inh	SKN-1 block	MT1-MMP act inh
C=CCSc1nnc(NC(=O)c2cn(CC)c3nc(C)ccc3c2=O)s1	48.8	52.7*	-99.6	18.4	-5.1
CCOC(=O)c1[nH]c(=O)[nH]c1CNc1ccccc1C#N	-5.6	19.7	12.0	1.6	1.1
COc1ccccc1NC(=S)NC(=O)CCc1ccccc1	-1.6	9.7	27.6	16.5	-0.5
COc1ccccc1N1CCN(C(=O)CCCNC(=O)Cn2cnc3sc(C)c(C)c3c2=O)CC1	-5.0	11.5	-5.7	-10.1	0.3
Clc1ccc(SCc2cc(-c3ccc(Cl)cc3)on2)cc1	-11.9	5.0	4.3	52.6*	-1.7
O=c1oc2cc([N+](=O)[O-])ccc2nc1/C=C(\O)c1cccc(Br)c1	7.6	12.3	-5.1	7.1	5.9
Cc1cc(C)nc(N/N=C/c2cc3c(cc2[N+](=O)[O-])OCO3)n1	54.8*	11.2*	8.2	7.6	1.3
CCOC(=O)Nc1nc(-c2ccc(Cl)cc2Cl)cs1	17.1	-0.5	15.3	57.1*	-0.9
Cc1nc(S/C(=C\c2ccc(-c3ccc(C(=O)O)c(Cl)c3)o2)C(=O)O)n[nH]1	74.8*	55.3*	-78.1	7.5	-7.3
O=C(Cc1cccs1)NCc1ccccc1	1.1	1.2	8.4	-1.6	-1.8
Cc1cc2ccccc2n1CCNC(=O)Cc1ccccc1	?	43.8	18.9	42.5	43.0
O=C1N=c2ccccc2=C1c1sc(Nc2cccc(O)c2)nc1O	59.0*	20.2*	-17.5	33.8	3.7
Cc1ccc2cc(CN(Cc3ccc4c(c3)OCO4)Cc3nnnn3Cc3ccco3)c(=O)[nH]c2c1C	-2.3	4.6	-16.4	7.7	-10.5
CN(C)c1cccc(C(=O)NNC(=O)CN2C(=O)C3CC=CCC3C2=O)c1 (stereo not given)	.	.	-7.2	22.1	1.6
COc1cc2c(C#N)c(N3CCc4ccccc4C3)nc(N)c2c(N)n1	121.5*	115.5*	1.9	7.3	.
O=c1c2c3nc4ccccc4nc3n(/N=C/c3ccco3)c2ncn1CCC1=CCCCC1	65.3*	18.3	7.4	6.9	2.0
Clc1ccc2oc(SCc3cccnc3)nc2c1	-2.4	7.7	-14.4	41.3*	-3.6
CN(CCOC(=O)/C=C/c1ccco1)Cc1ccccc1	89.7*	46.1*	10.2	1.0	-1.9
COCCN(C(=O)COC(=O)Cc1ccc(Cl)cc1Cl)c1c(N)n(Cc2ccccc2)c(=O)[nH]c1=O	.	.	-3.4	-0.8	-3.8
C[n+]1cccc(C2C(C#N)=C(N)Oc3c2ccc2ccccc32)c1 (stereo not given)	32.5	70.4*	-62.6	10.6	-4.3
Nc1cccnc1Sc1cccc(Cl)c1	13.9	10.0	38.2*	12.4	-3.4
C(=N/n1c2ccccc2c2ccccc21)/c1ccco1	42.3	-4.5	3.0	51.1*	21.1
OC(CN1CCNCC1)Cn1ccc2ccccc21 (stereo not given)	-2.5	8.4	.	.	.
CN(Cc1ccccc1)C(=O)COC(=O)/C=C/c1ccco1	82.4*	25.0*	5.5	8.0	-1.1
C(=C\c1nc(-c2ccncc2)no1)/c1ccccc1	-3.5	1.4	0.9	79.3*	-0.3
SMILES	eIF4H inh	PABP polyA inh	MLLE-PAM2 inh	SKN-1 block	MT1-MMP act inh
CCOC(=O)Cc1c(-c2cccc(Cl)c2)nc2c3ccccc3ccn12	.	.	.	8.0	-4.5
CC(OC(=O)c1ccc2c(=O)n3c(nc2c1)CCC3)C(N)=O (stereo not given)	4.5*	75.2*	-12.8	-0.9	-1.4
O=C1NC(c2ccccn2)Nc2sc3c(c21)CCC3 (stereo not given)	86.0	57.1	16.1	-2.8	5.2
CNCc1ccccc1Sc1cccc(O)c1	0.4	-6.5	8.6	3.5	-7.4
CCCCN(C)CCNC(=O)CCn1nc(-c2ccc(Cl)cc2)ccc1=O	6.2	12.5	-6.5	-10.0	5.3
Cc1ccc(-n2c(C)cc(=O)cc2C)c(C)c1	-11.8	-4.3	5.5	0.1	1.1
Cc1nnc(SCC(=O)Nc2cc(S(C)(=O)=O)ccc2Cl)n1Cc1ccccc1	0.9	-8.7	-5.3	15.0	0.3
O=C(c1ccc(Cl)s1)N1CCN(S(=O)(=O)c2ccc(Cl)cc2)CC1	.	.	-3.9	1.7	-1.0
CCCCCCC1NC(C(=O)O)CS1 (stereo not given)	-1.5	-7.4	38.0*	22.3	2.3
O=C(c1ccc([N+](=O)[O-])cc1)N(c1ccccn1)c1ccccn1	-3.3	2.7	12.6	-6.6	-2.6
CCN1C(=O)C(C(=O)c2ccccc2)SC1=S (stereo not given)	20.0	-2.6	38.1*	5.0	5.5
Cc1ccccc1NC(=O)CCS(=O)(=O)c1ccc(Br)cc1	9.5	0.3	0.5	9.0	1.5
CC(C)(C)c1ccc(C(=O)NCc2nnc(SCC(=O)NCc3ccco3)o2)cc1	52.5*	10.7	-25.0	6.6	3.7
Cc1c(O)ccc(C(=O)CN2CCN(Cc3ccccc3)CC2)c1O	6.6	9.2	-10.5	0.0	1.8
CCOC(=O)c1sc(=S)n(-c2cc(F)ccc2F)c1N	1.3	1.3	36.9	12.1	2.7
CC(SC1=Nc2ccccc2C2CC=NN12)C(=O)NC1(C#N)CCCCC1 (stereo not given)	.	.	40.8*	-21.1	6.0
CN(CC(=O)Nc1cccc(F)c1)C(=O)c1ccc(COc2ccccc2)o1	.	.	-2.3	-7.0	-6.8
O=C(c1ccc2c(c1)OCO2)C1CCCN(C(=O)c2cnn(Cc3ccccc3)c2)C1 (stereo not given)	4.5	7.2	10.4	-19.2	-4.0
CC(c1ccccc1)C1NC(C(=O)O)CS1 (stereo not given)	-0.1	-2.7	7.6	-5.0	2.4
Cc1cc2ccccc2n1CCNC(=O)C(C)C	84.1	85.3	18.0	52.5*	26.5
Cc1cccc(NC(=O)CCc2ccccc2)c1C	-3.2	4.1	-4.5	10.8	2.4
Nc1nc(SCC(=O)Nc2cccc(F)c2)n[nH]1	.	.	-9.1	-14.6	-2.2
Cc1ccc(Cc2c(-c3ccc(F)cc3)nc3c(Cl)cc(C(F)(F)F)cn23)cc1	.	.	14.0	10.3	-3.4
CCNC(=O)c1c(N)sc2c1CCCCC2	62.2*	91.6*	.	.	.
CCOC(=O)N1CCN(C(=O)Nc2ccc(Cl)cc2)CC1	-9.1	-5.6	-1.6	35.5*	-1.8
COc1ccc(O)c(/C=N/NC(=O)c2ccc(CSc3nc(C)cc(C)n3)cc2)c1	10.6	-3.4	0.0	-4.6	-8.4
